ChEMBL document CHEMBL4725432, “Dethioacylation by Sirtuins 1-3: Considerations for Drug Design Using Mechanism-Based Sirtuin Inhibition” (ACS Med Chem Lett, 2020)
Activity calls are given as the source filed them. The rule behind the calls is not given here. Non-standard residues stand in square brackets, D forms with d. Residues, ends and D or L forms follow the SMILES beside them. *: point of attachment. Lys(Thioacetyl) = CC(=S)NCCCC[C@H](N)C(=O)O; AMC = Cc1cc(=O)oc2cc(N*)ccc12; Propionyl = CCC(=O)*; Butyryl = CCCC(=O)*

What follows are compounds tested on HEK293 (assay: Inhibition of deacetylation activity in HEK293 cell lysate incubated with substrate for 2 hrs at 50 uM measured after 90 mins by fluorescence assay). Conditions: Homo sapiens.
Assay type: functional, subcellular
In short: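 Fluorogenic thioacyl or acyl lysine-AMC substrates incubated with fresh HEK293 cell lysate (~65 μg). Deacylation measured by fluorescence. Two independent experiments in duplicate, standard deviation.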

| Structure (SMILES) | Activity |
| --- | --- |
| CC(=O)NCCCC[C@H](NC(=O)[C@H](CCCCN)NC(=O)[C@@H]1CCCN1C(=O)[C@H](CCC(N)=O)NC(C)=O)C(=O)Nc1ccc2c(C)cc(=O)oc2c1 (Ac-QPKK(Ac)-{AMC}) | Active |
| CCC(=O)NCCCC[C@H](NC(=O)[C@H](CCCCN)NC(=O)[C@@H]1CCCN1C(=O)[C@H](CCC(N)=O)NC(C)=O)C(=O)Nc1ccc2c(C)cc(=O)oc2c1 (Ac-QPKK(Propionyl)-{AMC}) | Active |
| CCCC(=O)NCCCC[C@H](NC(=O)[C@H](CCCCN)NC(=O)[C@@H]1CCCN1C(=O)[C@H](CCC(N)=O)NC(C)=O)C(=O)Nc1ccc2c(C)cc(=O)oc2c1 (Ac-QPKK(Butyryl)-{AMC}) | Active |
| CCC(=S)NCCCC[C@H](NC(=O)[C@H](CCCCN)NC(=O)[C@@H]1CCCN1C(=O)[C@H](CCC(N)=O)NC(C)=O)C(=O)Nc1ccc2c(C)cc(=O)oc2c1 | Active |
| CC(=O)N[C@@H](CCC(N)=O)C(=O)N1CCC[C@H]1C(=O)N[C@@H](CCCCN)C(=O)N[C@@H](CCCCNC(C)=S)C(=O)Nc1ccc2c(C)cc(=O)oc2c1 (Ac-QPK[Lys(Thioacetyl)]-{AMC}) | Active |
| CCCC(=S)NCCCC[C@H](NC(=O)[C@H](CCCCN)NC(=O)[C@@H]1CCCN1C(=O)[C@H](CCC(N)=O)NC(C)=O)C(=O)Nc1ccc2c(C)cc(=O)oc2c1 | Active |

These compounds were tested against T1, NAD-dependent protein deacetylase sirtuin-1 (Homo sapiens, UniProt Q96EB6) (assay: Inhibition of human recombinant SIRT1 expressed in Escherichia coli in presence of acyl peptide acetyl-H3K9 as substrate incubated for 5 mins by HPLC analysis). Conditions: not given.
T1 sequence (Q96EB6 whole entry): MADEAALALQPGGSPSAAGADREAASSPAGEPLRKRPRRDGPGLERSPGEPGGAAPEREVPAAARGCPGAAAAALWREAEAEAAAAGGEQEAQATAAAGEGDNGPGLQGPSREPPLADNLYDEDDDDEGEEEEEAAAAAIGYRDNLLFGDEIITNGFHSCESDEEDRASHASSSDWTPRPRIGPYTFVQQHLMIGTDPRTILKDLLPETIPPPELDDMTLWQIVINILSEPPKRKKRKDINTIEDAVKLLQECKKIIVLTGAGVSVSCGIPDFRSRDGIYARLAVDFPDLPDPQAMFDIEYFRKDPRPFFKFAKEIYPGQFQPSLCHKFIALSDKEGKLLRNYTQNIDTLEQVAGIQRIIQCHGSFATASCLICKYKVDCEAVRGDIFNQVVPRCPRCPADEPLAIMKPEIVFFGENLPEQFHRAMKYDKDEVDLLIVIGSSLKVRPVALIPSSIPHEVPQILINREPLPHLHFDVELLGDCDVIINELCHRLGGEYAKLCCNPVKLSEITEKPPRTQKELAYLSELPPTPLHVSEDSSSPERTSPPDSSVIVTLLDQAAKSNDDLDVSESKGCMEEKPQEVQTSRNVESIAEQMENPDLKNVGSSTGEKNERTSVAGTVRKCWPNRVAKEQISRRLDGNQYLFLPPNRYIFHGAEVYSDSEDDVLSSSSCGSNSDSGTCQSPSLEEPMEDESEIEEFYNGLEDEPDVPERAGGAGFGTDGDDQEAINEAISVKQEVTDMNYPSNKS

| Structure (SMILES) | IC50 [µM] |
| --- | --- |
| CC(=S)NCCCC[C@H](NC(=O)OCc1ccccc1)C(=O)Nc1ccccc1 | 6.5 |
| CCCC(=S)NCCCC[C@H](NC(=O)OCc1ccccc1)C(=O)Nc1ccccc1 | 12 |

These compounds were tested against T2, NAD-dependent protein deacetylase sirtuin-2 (Homo sapiens, UniProt Q8IXJ6) (assay: Inhibition of human C-terminal His-tagged SIRT2 (50 to 356 residues) expressed in Escherichia coli using Ac-Gln-Pro-Lys-Lys(pro)-AMC (oxo-11) as substrate by fluorescence assay). Conditions: not given.
T2 sequence (Q8IXJ6 whole entry): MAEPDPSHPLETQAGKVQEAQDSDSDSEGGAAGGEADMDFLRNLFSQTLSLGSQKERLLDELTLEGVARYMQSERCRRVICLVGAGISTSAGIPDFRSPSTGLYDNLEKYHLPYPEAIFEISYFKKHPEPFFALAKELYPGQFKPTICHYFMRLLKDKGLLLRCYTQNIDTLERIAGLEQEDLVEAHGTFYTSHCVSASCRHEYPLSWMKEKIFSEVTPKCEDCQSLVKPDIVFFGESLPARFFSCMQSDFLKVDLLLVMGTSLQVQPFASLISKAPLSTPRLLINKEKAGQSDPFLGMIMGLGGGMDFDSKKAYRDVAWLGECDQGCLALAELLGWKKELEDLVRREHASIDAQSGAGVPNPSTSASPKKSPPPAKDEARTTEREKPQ

| Structure (SMILES) | IC50 [µM] |
| --- | --- |
| CCCCNC(=S)NCCCC[C@H](NC(=O)OCc1ccccc1)C(=O)N[C@@H](Cc1c[nH]c2ccccc12)C(=O)NC(C)C | 1.4 |

What follows are compounds tested against T3, NAD-dependent protein deacetylase sirtuin-3, mitochondrial (Homo sapiens) (UniProt Q9NTG7) (assay: Inhibition of human recombinant SIRT3 expressed in Escherichia coli BL21 in presence of acyl peptide acetyl-H3K9 as substrate at 100 uM incubated for […] mins by HPLC analysis relative to control). Conditions: time 5.0 min.
T3 sequence (whole entry): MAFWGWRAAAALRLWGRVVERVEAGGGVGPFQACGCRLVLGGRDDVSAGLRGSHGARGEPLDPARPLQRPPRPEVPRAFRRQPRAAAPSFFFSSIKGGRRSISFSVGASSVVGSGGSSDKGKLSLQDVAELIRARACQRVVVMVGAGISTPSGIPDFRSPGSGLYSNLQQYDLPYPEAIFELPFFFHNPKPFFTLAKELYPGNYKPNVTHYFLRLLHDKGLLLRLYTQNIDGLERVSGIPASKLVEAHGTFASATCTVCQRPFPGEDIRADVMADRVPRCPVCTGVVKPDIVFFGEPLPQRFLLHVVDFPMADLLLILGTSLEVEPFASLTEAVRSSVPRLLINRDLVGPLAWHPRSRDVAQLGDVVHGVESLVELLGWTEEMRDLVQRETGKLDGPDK

| Structure (SMILES) | inhibition [%] |
| --- | --- |
| CCCC(=S)NCCCC[C@H](NC(=O)OCc1ccccc1)C(=O)Nc1ccccc1 | 23 |

The compounds below were run against T4, NAD-dependent protein deacetylase sirtuin-1 (Homo sapiens) (UniProt Q96EB6) (assay: Inhibition of human recombinant N-terminal GST-tagged SIRT1 (193 to 741 residues) deacetylation activity in presence of substrate and NAD+ at 15 uM after 60 mins by reversed-phase UPLC-MS analysis relative to control). Conditions: not given.
T4 sequence (whole entry): T1 sequence (Q96EB6 whole entry)

| Structure (SMILES) | inhibition |
| --- | --- |
| CC(=S)NCCCC[C@H](NC(=O)OCc1ccccc1)C(=O)Nc1ccccc1 | inactive |
| CCCC(=S)NCCCC[C@H](NC(=O)OCc1ccccc1)C(=O)Nc1ccccc1 | inactive |

These compounds were tested against T1, NAD-dependent protein deacetylase sirtuin-1 (assay: Inhibition of human recombinant N-terminal GST-tagged SIRT1 (193 to 741 residues) expressed in Escherichia coli using Ac-Gln-Pro-Lys-Lys(Ac)-AMC (oxo-10) as substrate by fluorescence assay). Conditions: not given.

| Structure (SMILES) | IC50 [µM] |
| --- | --- |
| CCCCNC(=S)NCCCC[C@H](NC(=O)OCc1ccccc1)C(=O)N[C@@H](Cc1c[nH]c2ccccc12)C(=O)NC(C)C | 1.13 |

What follows are compounds tested against T5, NAD-dependent protein deacetylase sirtuin-2 (Homo sapiens) (UniProt Q8IXJ6) (assay: Inhibition of human recombinant SIRT2 expressed in Escherichia coli in presence of acyl peptide acetyl-H3K9 as substrate at 100 uM incubated for 5 mins by HPLC analysis relative to control). Conditions: not given.
T5 sequence (whole entry): T2 sequence (Q8IXJ6 whole entry)

| Structure (SMILES) | inhibition [%] |
| --- | --- |
| CCCC(=S)NCCCC[C@H](NC(=O)OCc1ccccc1)C(=O)Nc1ccccc1 | 88 |

These compounds were tested against T4, NAD-dependent protein deacetylase sirtuin-1 (Homo sapiens) (assay: Inhibition of human N-terminal GST-tagged SIRT1 (193 to 741 residues) expressed in Escherichia coli preincubated with NAD+ for 30 mins using Ac-Gln-Pro-Lys-Lys(Ac)-AMC (oxo-10) as substrate at 1 to 100 uM measured after 90 mins by fluorescence assay). Conditions: dose microM 1-100, time 120.0 min.
In short: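 Recombinant SIRT1 (100 nM) preincubated 30 min with compound, either with or without NAD+ (500 μM), before the fluorogenic deacetylation read-out. Single-dose %-inhibition. Two independent experiments in duplicate, standard deviation.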

| Structure (SMILES) | inhibition |
| --- | --- |
| CC(=S)NCCCC[C@H](NC(=O)OCc1ccccc1)C(=O)Nc1ccccc1 | inactive |
| CCCCNC(=S)NCCCC[C@H](NC(=O)OCc1ccccc1)C(=O)N[C@@H](Cc1c[nH]c2ccccc12)C(=O)NC(C)C | Active |
| CCCC(=S)NCCCC[C@H](NC(=O)OCc1ccccc1)C(=O)Nc1ccccc1 | inactive |

Each compound was assayed against T3, NAD-dependent protein deacetylase sirtuin-3, mitochondrial (Homo sapiens) (assay: Inhibition of human N-terminal GST-tagged SIRT3 (102 to 399 residues) expressed in Escherichia coli using Ac-Gln-Pro-Lys-Lys(but)-AMC (oxo-12) as substrate at 100 uM by fluorescence assay relative to control). Conditions: not given.

| Structure (SMILES) | inhibition [%] |
| --- | --- |
| CCCCNC(=S)NCCCC[C@H](NC(=O)OCc1ccccc1)C(=O)N[C@@H](Cc1c[nH]c2ccccc12)C(=O)NC(C)C | 2 |

Each compound was assayed against T3, NAD-dependent protein deacetylase sirtuin-3, mitochondrial (Homo sapiens) (assay: Inhibition of human recombinant N-terminal GST-tagged SIRT3 (102 to 399 residues) deacetylation activity in presence of substrate and NAD+ at 15 uM after 60 mins measured by reversed-phase UPLC-MS analysis relative to control). Conditions: not given.

| Structure (SMILES) | inhibition |
| --- | --- |
| CC(=S)NCCCC[C@H](NC(=O)OCc1ccccc1)C(=O)Nc1ccccc1 | inactive |
| CCCC(=S)NCCCC[C@H](NC(=O)OCc1ccccc1)C(=O)Nc1ccccc1 | inactive |

What follows are compounds tested against T5, NAD-dependent protein deacetylase sirtuin-2 (Homo sapiens) (assay: Inhibition of human recombinant C-terminal His-tagged SIRT2 (50 to 356 residues) deacetylation activity in presence of substrate and NAD+ incubated for 60 mins measured after 90 mins by fluorescence assay). Conditions: not given.
In short: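 Recombinant SIRT2 (100 nM or 250 nM) incubated with fluorogenic thioacyl or oxo lysine-AMC substrates plus NAD+. Deacylation read by fluorescence. Two independent experiments in duplicate, standard deviation.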

| Structure (SMILES) | inhibition |
| --- | --- |
| CC(=O)NCCCC[C@H](NC(=O)[C@H](CCCCN)NC(=O)[C@@H]1CCCN1C(=O)[C@H](CCC(N)=O)NC(C)=O)C(=O)Nc1ccc2c(C)cc(=O)oc2c1 (Ac-QPKK(Ac)-{AMC}) | Active |
| CCC(=O)NCCCC[C@H](NC(=O)[C@H](CCCCN)NC(=O)[C@@H]1CCCN1C(=O)[C@H](CCC(N)=O)NC(C)=O)C(=O)Nc1ccc2c(C)cc(=O)oc2c1 (Ac-QPKK(Propionyl)-{AMC}) | Active |
| CCCC(=O)NCCCC[C@H](NC(=O)[C@H](CCCCN)NC(=O)[C@@H]1CCCN1C(=O)[C@H](CCC(N)=O)NC(C)=O)C(=O)Nc1ccc2c(C)cc(=O)oc2c1 (Ac-QPKK(Butyryl)-{AMC}) | Active |
